The source made the active and inactive calls. The calls are words filed in the database; no cut-off is given here.
Tests used:
[1] = Effective permeability of compound at pH 7.4 at 20 uM incubated for 18 hrs by LCMS analysis; format: ADME; conditions: not told, read-out: Peff
Method in brief: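 PAMPA passive permeability. Donor holds 20 µM sample in 50 mM phosphate-buffered saline pH 7.4, at most 5% DMSO, in triplicate. The lipid/oil/lipid trilayer-impregnated hydrophobic filter sandwich is left unshaken 18 h at 21 °C. Reference, donor and acceptor solutions are analysed by LCMS to give P_eff.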

[2] = AUClast in Wistar rat at 10 mg/kg, ip measured upto 24 hrs by LC-MS/MS analysis; format: ADME, organism-based; conditions: in vivo
[3] = Oral bioavailability in Wistar rat at 5 mg/kg measured upto 24 hrs by LC-MS/MS analysis; format: ADME, organism-based; conditions: in vivo
Method in brief: (§1)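 Male Wistar rats, single dose. i.v. in NMP/0.9% NaCl 30:70; p.o. and i.p. in NMP/HPMC/diisooctyl sulfosuccinate 10:90; 3 per i.v./p.o. group, 6 i.p. K2EDTA plasma sampled 0.083–7 h, plus 24 h for i.v./p.o.; brain and CSF at 1, 2, 7 h (i.p. only). LC-MS/MS, noncompartmental analysis.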

mouse P-gp = assay: Apparent permeability across apical to basolateral side in pig LLC-PK1 cells expressing mouse P-gp; format: ADME, cell-based, Sus scrofa
Method in brief: (§2)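 LLC-PK1 porcine kidney cells transfected with human or mouse P-gp were grown as polarized monolayers on filter membranes. Compound was dosed to the apical side and receiver appearance followed over 3 h at 37 °C. A→B Papp was measured with the P-gp inhibitor zosuquidar present at 1 µM.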

human P-gp = assay: Apparent permeability across apical to basolateral side in pig LLC-PK1 cells expressing human P-gp; format: ADME, cell-based, Sus scrofa; method in brief: as §2
[4] = Clearance in mouse microsomes; format: ADME, Microsome
[5] = Tmax in Wistar rat at 10 mg/kg, ip measured […] by LC-MS/MS analysis; format: ADME, organism-based; conditions: in vivo; method in brief: as §1
[6] = Tmax in Wistar rat at 5 mg/kg, po measured upto 24 hrs by LC-MS/MS analysis; format: ADME, organism-based; conditions: in vivo; method in brief: as §1
[7] = Unbound brain to plasma partition coefficient of compound in Wistar rat at 10 mg/kg, ip measured upto 7 hrs by LC-MS/MS analysis; format: ADME, organism-based; conditions: read-out: K(p,uu,brain); method in brief: as §1
[8] = Chemical stability at pH 1 incubated for 2 hrs; format: physicochemical; conditions: buffer, pH 1, 2 h
Method in brief: (§3)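 Compound was held in aqueous buffer at the stated pH for 2 h at 37 °C.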

[9] = Bioavailability in Wistar rat at 10 mg/kg, ip measured upto 24 hrs by LC-MS/MS analysis; format: ADME, organism-based; conditions: in vivo
[10] = Drug concentration in mouse CSF at 30 mg/kg, ip measured after 2 hrs; format: ADME, organism-based, Cerebrospinal fluid; conditions: read-out: Ct
[11] = Brain-polar-lipids/water distribution coefficient, LIMBA logD brain of the compound at pH 7.4 incubated for 8 hrs by LIMBA
[12] = Chemical stability at pH 6.5 incubated for 2 hrs; format: physicochemical; conditions: buffer, pH 6.5, 2 h; method in brief: as §3
Homo sapiens = organism: Homo sapiens; assay: Inhibition of serotonin transporter (unknown origin) at 10 uM relative to control
Method in brief: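 Cerep panel of 50 off-targets, percent inhibition at 10 µM.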

Mus musculus [13] = assay: Upregulation of brain 2-AG level in mouse at 30 mg/kg, ip measured after 2 hrs; format: functional, organism-based
Method in brief: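 Mice dosed i.p. in NaCl/DMSO/TW80 (80/10/10): 3, 10 or 30 mg/kg with sacrifice at 4 h, or 30 mg/kg over a 24 h time course. Brain extract 2-AG and AA were measured by LC/MS.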

Mus musculus [14] = assay: Antiinflammatory activity in LPS-induced CD-1 mouse neuroinflammation model assessed as decrease in brain LCN2 mRNA expression at 30 mg/kg, ip measured after 6 hrs by qRT-PCR analysis; format: functional, organism-based
Method in brief: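 CD-1 mice received NaCl + vehicle, LPS (5 mg/kg) + vehicle, or LPS + inhibitor at 30 mg/kg i.p. The vehicle was NaCl/DMSO/Tween 80, 80/10/10. Mice were killed 6 h after compound dosing. LCN2 and IL1b mRNA in cortical brain lysates were quantified by droplet digital qRT-PCR.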

[15] = biological target: T1, Monoglyceride lipase (Mus musculus) (UniProt O35678); assay: In vivo receptor occupancy at MAGL receptor in mouse at 30 mg/kg, ip measured after 8 hrs; format: functional, organism-based
T1 sequence (whole entry): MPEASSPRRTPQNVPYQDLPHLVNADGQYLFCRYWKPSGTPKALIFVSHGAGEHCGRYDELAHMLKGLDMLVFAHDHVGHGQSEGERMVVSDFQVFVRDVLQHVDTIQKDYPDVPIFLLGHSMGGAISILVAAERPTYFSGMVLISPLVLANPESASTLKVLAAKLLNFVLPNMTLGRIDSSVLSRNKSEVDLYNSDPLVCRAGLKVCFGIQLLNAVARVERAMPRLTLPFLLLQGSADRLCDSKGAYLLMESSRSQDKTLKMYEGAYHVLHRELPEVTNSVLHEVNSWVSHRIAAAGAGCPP
Method in brief: (§4)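 Mice dosed 30 mg/kg i.p. in NaCl/DMSO/TW80 (80/10/10). Brain proteome was prepared at set time points over 24 h and MAGL occupancy read by activity-based protein profiling.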

[16] = biological target: T2, Monoglyceride lipase (Rattus norvegicus) (UniProt Q8R431); assay: Binding affinity to rat MAGL assessed as dissociation rate constant by SPR analysis
T2 sequence (whole entry): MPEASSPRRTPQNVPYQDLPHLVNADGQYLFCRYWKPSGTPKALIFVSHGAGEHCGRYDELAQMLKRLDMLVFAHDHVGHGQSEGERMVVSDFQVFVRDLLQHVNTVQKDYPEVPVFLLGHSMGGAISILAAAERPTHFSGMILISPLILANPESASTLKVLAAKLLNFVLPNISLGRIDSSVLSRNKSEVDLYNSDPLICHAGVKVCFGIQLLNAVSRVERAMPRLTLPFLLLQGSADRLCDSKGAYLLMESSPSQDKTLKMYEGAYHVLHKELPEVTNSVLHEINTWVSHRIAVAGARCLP
Method in brief: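 Human or rat MAGL was immobilized by amine coupling without ethanolamine quenching. Runs were done at 18 °C in 10 mM HEPES, 150 mM NaCl, 0.05% P20, 50 µM EDTA, pH 7.4, with 1% DMSO. Single-cycle kinetics used five concentrations, top 1 µM in 2-fold steps, at 30 µL/min, giving kon, koff and Kd.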

[17] = biological target: T1, Monoglyceride lipase (Mus musculus); assay: In vivo receptor occupancy at MAGL receptor in mouse at 30 mg/kg, ip measured after 24 hrs; format: functional, organism-based; method in brief: as §4
Mus musculus [18] = assay: Antiinflammatory activity in LPS-induced CD-1 mouse neuroinflammation model assessed as decrease in peripheral tissue LCN2 mRNA expression at 30 mg/kg, ip measured after 6 hrs by qRT-PCR analysis; format: functional, organism-based
Method in brief: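 CD-1 mice were dosed with NaCl + vehicle, LPS (5 mg/kg) + vehicle, or LPS + inhibitor at 30 mg/kg i.p. (vehicle NaCl/DMSO/Tween 80, 80/10/10). They were sacrificed 6 h post-compound. LCN2 and IL1b mRNA in peripheral tissue were measured by droplet digital qRT-PCR.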

O=C1CO[C@H]2CCN(C(=O)N3CCC(Cc4ccc(C(F)(F)F)cc4)CC3)C[C@H]2N1 [listing 1 of 2 here]
Papp at 18 h, 20 µM [1]: 12.8 ×10⁻⁶ cm/s | AUC(0-t) at 24 h [2]: 40200 ng·h/mL | bioavailability [3]: 115% | Papp A→B (mouse P-gp): 24.4 ×10⁻⁶ cm/s | Papp A→B (human P-gp): 17.6 ×10⁻⁶ cm/s | microsomal CLint [4]: < 10 µL/min/mg | Tmax [5]: 0.25 h | Tmax [6]: 6 h | Kp uu at 7 h [7]: 0.53 | Stability [8]: Stable | bioavailability [9]: 111% | concentration at 2 h [10]: 689 nM | LIMBA logD brain at 8 h [11]: 1.8 | Stability [12]: Stable

O=C1CO[C@H]2CCN(C(=O)N3CCC(Cc4ccc(C(F)(F)F)cc4)CC3)C[C@H]2N1 [listing 2 of 2 here]
inhibition (Homo sapiens): 57% | Activity (Mus musculus [13]): Active | Activity (Mus musculus [14]): Active | Activity [15]: 92% | K [16]: 16.8 10^-3/s | Activity [17]: 5% | Activity (Mus musculus [18]): inactive

Source: ChEMBL document CHEMBL6127097, “Structure-Guided Discovery of cis-Hexahydro-pyrido-oxazinones as Reversible, Drug-like Monoacylglycerol Lipase Inhibitors” (J Med Chem, 2024)
